Laboratory results: ChEMBL document CHEMBL1765047, “Synthesis and in vivo evaluation of (S)-6-(4-fluorophenoxy)-3-((1-[11C]methylpiperidin-3-yl)methyl)-2-o-tolylquinazolin-4(3H)-one, a potential PET tracer for growth hormone secretagogue receptor (GHSR)” (Bioorg Med Chem, 2011)

How the values were obtained:
[1] = Drug uptake in CD1 mouse testis at 0.1 mCi, iv after 10 mins by gamma scintillation counting; type: ADME, organism-based; settings: in vivo
Method in brief: (§1)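 Baseline whole-body distribution in male CD1 mice (23-28 g). Tracer 0.1 mCi in 0.2 mL saline (~4000 mCi/μmol) into lateral tail vein. Cervical dislocation at 10, 30 or 90 min; organs dissected on ice, weighed, gamma-counted alongside injectate aliquots as standards. Reported as %ID/g tissue, mean ± SD, n=5.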

Hippocampus [2] = assay: Drug uptake in CD1 mouse hippocampus at 0.1 mCi, iv after 10 mins by gamma scintillation counting; type: ADME, organism-based; settings: in vivo
Method in brief: (§2)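 Baseline regional brain study in male CD1 mice (23-28 g) injected via tail vein with 0.1 mCi tracer in 0.2 mL saline (~4000 mCi/μmol). Killed at 10, 30, 60 or 90 min; brain regions dissected on ice, weighed and gamma-counted with injectate standards. Reported as %ID/g tissue, mean ± SD, n=3.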

Heart [3] = assay: Drug uptake in CD1 mouse heart at 0.1 mCi, iv after 90 mins in presence of (S)-6-(4-Fluorophenoxy)-3-(piperidin-3-ylmethyl)-2-o-tolylquinazolin-4(3H)-one; type: ADME, organism-based; settings: in vivo, 1.5 h
Method in brief: (§3)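 Blockade arm: male CD1 mice (23-28 g) given 1 mg/kg blocker s.c. in saline/alcohol 9:1, or vehicle alone, 15 min before tail-vein tracer (0.1 mCi in 0.2 mL saline, ~4000 mCi/μmol). Killed by cervical dislocation at 90 min; organs dissected on ice, weighed, gamma-counted against injectate standards; %ID/g tissue, mean ± SD, n=5.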

[4] = Drug uptake in CD1 mouse adrenal at 0.1 mCi, iv after 90 mins by gamma scintillation counting; type: ADME, organism-based, Adrenal gland; settings: in vivo, 1.5 h; method in brief: as §1
Hippocampus [5] = assay: Drug uptake in CD1 mouse hippocampus at 0.1 mCi, iv after 90 mins by gamma scintillation counting; type: ADME, organism-based; settings: in vivo, 1.5 h; method in brief: as §2
Blood [6] = assay: Drug uptake in CD1 mouse blood at 0.1 mCi, iv after 10 mins by gamma scintillation counting; type: ADME, organism-based; settings: in vivo; method in brief: as §1
Hypothalamus [7] = assay: Drug uptake in CD1 mouse hypothalamus at 0.1 mCi, iv after 60 mins by gamma scintillation counting; type: ADME, organism-based; settings: in vivo, 1 h; method in brief: as §2
[8] = Drug uptake in CD1 mouse adrenal at 0.1 mCi, iv after 10 mins by gamma scintillation counting; type: ADME, organism-based, Adrenal gland; settings: in vivo; method in brief: as §1
Cortex [9] = assay: Drug uptake in CD1 mouse cortex at 0.1 mCi, iv after 60 mins by gamma scintillation counting; type: ADME, organism-based; settings: in vivo, 1 h; method in brief: as §2
Heart [10] = assay: Drug uptake in CD1 mouse heart at 0.1 mCi, iv after 30 mins by gamma scintillation counting; type: ADME, organism-based; settings: in vivo, 0.5 h; method in brief: as §1
Blood [11] = assay: Drug uptake in CD1 mouse blood at 0.1 mCi, iv after 90 mins in presence of (S)-6-(4-Fluorophenoxy)-3-(piperidin-3-ylmethyl)-2-o-tolylquinazolin-4(3H)-one; type: ADME, organism-based; settings: in vivo, 1.5 h; method in brief: as §3
Cerebellum [12] = assay: Drug uptake in CD1 mouse cerebellum at 0.1 mCi, iv after 30 mins by gamma scintillation counting; type: ADME, organism-based; settings: in vivo, 0.5 h; method in brief: as §2
Heart [13] = assay: Drug uptake in CD1 mouse heart at 0.1 mCi, iv after 90 mins by gamma scintillation counting; type: ADME, organism-based; settings: in vivo, 1.5 h; method in brief: as §1
Liver [14] = assay: Drug uptake in CD1 mouse liver at 0.1 mCi, iv after 10 mins by gamma scintillation counting; type: ADME, organism-based; settings: in vivo; method in brief: as §1
Liver [15] = assay: Drug uptake in CD1 mouse liver at 0.1 mCi, iv after 30 mins by gamma scintillation counting; type: ADME, organism-based; settings: in vivo, 0.5 h; method in brief: as §1
[16] = Lipophilicity, log D of the compound; type: physicochemical; settings: octanol/water
Method in brief: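 Computed in silico rather than measured experimentally, for pH 7.4 (log D7.4), using a log P/log D prediction program.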

Brain [17] = assay: Drug uptake in CD1 mouse brain at 0.1 mCi, iv after 10 mins by gamma scintillation counting; type: ADME, organism-based; settings: in vivo; method in brief: as §2
Hypothalamus [18] = assay: Drug uptake in CD1 mouse hypothalamus at 0.1 mCi, iv after 90 mins by gamma scintillation counting; type: ADME, organism-based; settings: in vivo, 1.5 h; method in brief: as §2
Cerebellum [19] = assay: Drug uptake in CD1 mouse cerebellum at 0.1 mCi, iv after 10 mins by gamma scintillation counting; type: ADME, organism-based; settings: in vivo; method in brief: as §2
Brain [20] = assay: Drug uptake in CD1 mouse brain at 0.1 mCi, iv after 90 mins by gamma scintillation counting; type: ADME, organism-based; settings: in vivo, 1.5 h; method in brief: as §2
Cerebellum [21] = assay: Drug uptake in CD1 mouse cerebellum at 0.1 mCi, iv after 90 mins by gamma scintillation counting; type: ADME, organism-based; settings: in vivo, 1.5 h; method in brief: as §2
[22] = Drug uptake in CD1 mouse testis at 0.1 mCi, iv after 90 mins by gamma scintillation counting; type: ADME, organism-based; settings: in vivo, 1.5 h; method in brief: as §1
Muscle tissue [23] = assay: Drug uptake in CD1 mouse muscle at 0.1 mCi, iv after 90 mins in presence of (S)-6-(4-Fluorophenoxy)-3-(piperidin-3-ylmethyl)-2-o-tolylquinazolin-4(3H)-one; type: ADME, organism-based; settings: in vivo, 1.5 h; method in brief: as §3
Hippocampus [24] = assay: Drug uptake in CD1 mouse hippocampus at 0.1 mCi, iv after 30 mins by gamma scintillation counting; type: ADME, organism-based; settings: in vivo, 0.5 h; method in brief: as §2
[25] = Drug uptake in CD1 mouse testis at 0.1 mCi, iv after 90 mins in presence of (S)-6-(4-Fluorophenoxy)-3-(piperidin-3-ylmethyl)-2-o-tolylquinazolin-4(3H)-one; type: ADME, organism-based; settings: in vivo, 1.5 h; method in brief: as §3
Cerebellum [26] = assay: Drug uptake in CD1 mouse cerebellum at 0.1 mCi, iv after 60 mins by gamma scintillation counting; type: ADME, organism-based; settings: in vivo, 1 h; method in brief: as §2
Brain [27] = assay: Drug uptake in CD1 mouse brain at 0.1 mCi, iv after 60 mins by gamma scintillation counting; type: ADME, organism-based; settings: in vivo, 1 h; method in brief: as §2
Cortex [28] = assay: Drug uptake in CD1 mouse cortex at 0.1 mCi, iv after 90 mins by gamma scintillation counting; type: ADME, organism-based; settings: in vivo, 1.5 h; method in brief: as §2
Cortex [29] = assay: Drug uptake in CD1 mouse cortex at 0.1 mCi, iv after 10 mins by gamma scintillation counting; type: ADME, organism-based; settings: in vivo; method in brief: as §2
Cortex [30] = assay: Drug uptake in CD1 mouse cortex at 0.1 mCi, iv after 30 mins by gamma scintillation counting; type: ADME, organism-based; settings: in vivo, 0.5 h; method in brief: as §2
Liver [31] = assay: Drug uptake in CD1 mouse liver at 0.1 mCi, iv after 90 mins in presence of (S)-6-(4-Fluorophenoxy)-3-(piperidin-3-ylmethyl)-2-o-tolylquinazolin-4(3H)-one; type: ADME, organism-based; settings: in vivo, 1.5 h; method in brief: as §3
Lung [32] = assay: Drug uptake in CD1 mouse lung at 0.1 mCi, iv after 90 mins in presence of (S)-6-(4-Fluorophenoxy)-3-(piperidin-3-ylmethyl)-2-o-tolylquinazolin-4(3H)-one; type: ADME, organism-based; settings: in vivo, 1.5 h; method in brief: as §3
Lung [33] = assay: Drug uptake in CD1 mouse lung at 0.1 mCi, iv after 30 mins by gamma scintillation counting; type: ADME, organism-based; settings: in vivo, 0.5 h; method in brief: as §1
Lung [34] = assay: Drug uptake in CD1 mouse lung at 0.1 mCi, iv after 10 mins by gamma scintillation counting; type: ADME, organism-based; settings: in vivo; method in brief: as §1
Muscle tissue [35] = assay: Drug uptake in CD1 mouse muscle at 0.1 mCi, iv after 90 mins by gamma scintillation counting; type: ADME, organism-based; settings: in vivo, 1.5 h; method in brief: as §1
[36] = Drug uptake in CD1 mouse adrenal at 0.1 mCi, iv after 90 mins in presence of (S)-6-(4-Fluorophenoxy)-3-(piperidin-3-ylmethyl)-2-o-tolylquinazolin-4(3H)-one; type: ADME, organism-based, Adrenal gland; settings: in vivo, 1.5 h; method in brief: as §3
Hypothalamus [37] = assay: Drug uptake in CD1 mouse hypothalamus at 0.1 mCi, iv after 10 mins by gamma scintillation counting; type: ADME, organism-based; settings: in vivo; method in brief: as §2
[38] = Drug uptake in CD1 mouse testis at 0.1 mCi, iv after 30 mins by gamma scintillation counting; type: ADME, organism-based; settings: in vivo, 0.5 h; method in brief: as §1
Muscle tissue [39] = assay: Drug uptake in CD1 mouse muscle at 0.1 mCi, iv after 10 mins by gamma scintillation counting; type: ADME, organism-based; settings: in vivo; method in brief: as §1
Blood [40] = assay: Drug uptake in CD1 mouse blood at 0.1 mCi, iv after 30 mins by gamma scintillation counting; type: ADME, organism-based; settings: in vivo, 0.5 h; method in brief: as §1
Muscle tissue [41] = assay: Drug uptake in CD1 mouse muscle at 0.1 mCi, iv after 30 mins by gamma scintillation counting; type: ADME, organism-based; settings: in vivo, 0.5 h; method in brief: as §1
Brain [42] = assay: Drug uptake in CD1 mouse brain at 0.1 mCi, iv after 30 mins by gamma scintillation counting; type: ADME, organism-based; settings: in vivo, 0.5 h; method in brief: as §2
Hypothalamus [43] = assay: Drug uptake in CD1 mouse hypothalamus at 0.1 mCi, iv after 30 mins by gamma scintillation counting; type: ADME, organism-based; settings: in vivo, 0.5 h; method in brief: as §2
Blood [44] = assay: Drug uptake in CD1 mouse blood at 0.1 mCi, iv after 90 mins by gamma scintillation counting; type: ADME, organism-based; settings: in vivo, 1.5 h; method in brief: as §1
Lung [45] = assay: Drug uptake in CD1 mouse lung at 0.1 mCi, iv after 90 mins by gamma scintillation counting; type: ADME, organism-based; settings: in vivo, 1.5 h; method in brief: as §1
Heart [46] = assay: Drug uptake in CD1 mouse heart at 0.1 mCi, iv after 10 mins by gamma scintillation counting; type: ADME, organism-based; settings: in vivo; method in brief: as §1
Hippocampus [47] = assay: Drug uptake in CD1 mouse hippocampus at 0.1 mCi, iv after 60 mins by gamma scintillation counting; type: ADME, organism-based; settings: in vivo, 1 h; method in brief: as §2
[48] = Drug uptake in CD1 mouse adrenal at 0.1 mCi, iv after 30 mins by gamma scintillation counting; type: ADME, organism-based, Adrenal gland; settings: in vivo, 0.5 h; method in brief: as §1
Liver [49] = assay: Drug uptake in CD1 mouse liver at 0.1 mCi, iv after 90 mins by gamma scintillation counting; type: ADME, organism-based; settings: in vivo, 1.5 h; method in brief: as §1

Drug uptake [1]: 1.07 % ID/g
Drug uptake (Hippocampus [2]): 0.6 % ID/g
Drug uptake (Heart [3]): 3.74 % ID/g
Drug uptake [4]: 7.87 % ID/g
Drug uptake (Hippocampus [5]): 0.65 % ID/g
Drug uptake (Blood [6]): 2.14 % ID/g
Drug uptake (Hypothalamus [7]): 0.74 % ID/g
Drug uptake [8]: 15.57 % ID/g
Drug uptake (Cortex [9]): 0.65 % ID/g
Drug uptake (Heart [10]): 3.91 % ID/g
Drug uptake (Blood [11]): 2.01 % ID/g
Drug uptake (Cerebellum [12]): 0.56 % ID/g
Drug uptake (Heart [13]): 2.94 % ID/g
Drug uptake (Liver [14]): 18.63 % ID/g
Drug uptake (Liver [15]): 14.6 % ID/g
logD [16]: 4.1
Drug uptake (Brain [17]): 0.54 % ID/g
Drug uptake (Hypothalamus [18]): 0.86 % ID/g
Drug uptake (Cerebellum [19]): 0.63 % ID/g
Drug uptake (Brain [20]): 0.54 % ID/g
Drug uptake (Cerebellum [21]): 0.59 % ID/g
Drug uptake [22]: 1.96 % ID/g
Drug uptake (Muscle tissue [23]): 2.22 % ID/g
Drug uptake (Hippocampus [24]): 0.59 % ID/g
Drug uptake [25]: 2.25 % ID/g
Drug uptake (Cerebellum [26]): 0.59 % ID/g
Drug uptake (Brain [27]): 0.62 % ID/g
Drug uptake (Cortex [28]): 0.66 % ID/g
Drug uptake (Cortex [29]): 0.63 % ID/g
Drug uptake (Cortex [30]): 0.6 % ID/g
Drug uptake (Liver [31]): 14.77 % ID/g
Drug uptake (Lung [32]): 16.28 % ID/g
Drug uptake (Lung [33]): 24.02 % ID/g
Drug uptake (Lung [34]): 26.44 % ID/g
Drug uptake (Muscle tissue [35]): 2.09 % ID/g
Drug uptake [36]: 10.02 % ID/g
Drug uptake (Hypothalamus [37]): 0.56 % ID/g
Drug uptake [38]: 1.39 % ID/g
Drug uptake (Muscle tissue [39]): 3.79 % ID/g
Drug uptake (Blood [40]): 1.87 % ID/g
Drug uptake (Muscle tissue [41]): 3.02 % ID/g
Drug uptake (Brain [42]): 0.57 % ID/g
Drug uptake (Hypothalamus [43]): 0.58 % ID/g
Drug uptake (Blood [44]): 2.01 % ID/g
Drug uptake (Lung [45]): 14.74 % ID/g
Drug uptake (Heart [46]): 5.11 % ID/g
Drug uptake (Hippocampus [47]): 0.71 % ID/g
Drug uptake [48]: 10.77 % ID/g
Drug uptake (Liver [49]): 13.46 % ID/g
Structure (SMILES): Cc1ccccc1-c1nc2ccc(Oc3ccc(F)cc3)cc2c(=O)n1C[C@H]1CCCN([11CH3])C1
